ABCB1 block = ABCB1 efflux pump inhibitors, primary screen, cell-based, multiplex, flow cytometry, ABCG2 counter-screen | inhibition, % at 6.6 µM | ATP-dependent translocase ABCB1 (Homo sapiens), P08183 | 190,000 tested, 0.067% active | AID 1326, 2008 | CCRF-Adr cells, JC-1 efflux; in the data active means inhibition above about 40%;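 further: 0% = vehicle and 100% = reference inhibitor; higher value means more JC-1 retained so stronger ABCB1 efflux block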
RAM inhibit = inhibitors of the yeast RAM network, primary screen, dse1pr::URA3 reporter, 5-FOA selection; 190,000 tested, 1.8% active; S. cerevisiae dse1pr::URA3 reporter, 5-FOA growth OD615, 2 d; analog-sensitive cbk1-as2 kinase mutant strain; inhibition, % at 50 µM; AID 868, 2007;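 active means inhibition above a set limit, 3 SD over mean compound inhibition, cut at about 8.4% in these data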;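 further: 0% = DMSO-only wells with no growth and 100% = 10 µM 1-NA-PP1 full growth; inhibition rescues growth on 5-FOA so higher OD means more RAM inhibition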
ABCG2 inh = ABCG2 efflux pump inhibitors, primary screen, multiplex with ABCB1, IgMXP3 cells, flow cytometry; 190,000 tested, 0.1% active; inhibition, % at 6.6 µM; AID 1325, 2008; Broad substrate specificity ATP-binding cassette transporter ABCG2 (Homo sapiens), Q9UNQ0; JC-1 efflux;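 active means inhibition above 80%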;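 further: 0% = DMSO and 100% = nicardipine control wells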
Target sequence (Q9UNQ0 whole entry, looked up): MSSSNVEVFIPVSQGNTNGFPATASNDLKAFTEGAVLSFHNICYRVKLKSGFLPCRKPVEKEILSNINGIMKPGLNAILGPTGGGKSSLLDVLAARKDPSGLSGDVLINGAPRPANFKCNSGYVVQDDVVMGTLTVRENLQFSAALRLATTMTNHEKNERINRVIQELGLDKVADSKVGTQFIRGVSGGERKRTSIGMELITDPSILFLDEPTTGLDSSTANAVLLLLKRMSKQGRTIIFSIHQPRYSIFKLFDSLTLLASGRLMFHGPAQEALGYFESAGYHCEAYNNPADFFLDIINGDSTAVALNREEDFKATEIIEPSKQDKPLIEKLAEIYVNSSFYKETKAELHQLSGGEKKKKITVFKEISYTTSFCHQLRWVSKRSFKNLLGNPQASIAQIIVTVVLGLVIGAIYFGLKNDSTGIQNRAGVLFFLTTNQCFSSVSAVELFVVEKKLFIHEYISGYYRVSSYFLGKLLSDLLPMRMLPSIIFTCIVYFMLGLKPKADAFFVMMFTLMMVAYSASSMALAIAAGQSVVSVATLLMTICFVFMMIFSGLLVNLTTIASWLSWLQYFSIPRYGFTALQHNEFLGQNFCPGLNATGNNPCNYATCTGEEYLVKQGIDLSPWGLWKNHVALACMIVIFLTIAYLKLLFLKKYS
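Assay system – ABCG2 IgMXP3 and barcoded ABCB1 CCRF-Adr cell mix · Input – 3 million cells/mL in well · Reagent – JC-1 fluorescent substrate · Compound – single test compound dose, 6.6 µM final · Timing – 10 min exposure at 25 °C with rotation, no wash · Detection – flow cytometry of retained JC-1 fluorescence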
WT yeast gro inh = growth inhibition of WT strain, primary screen, mitochondrial fusion inhibitor project, WT and mutant strains, chemical genetic; mitochondrial fusion phenotypic screen; 190,000 tested, 2.1% active; inhibition, % at 10 µM; in the data active means inhibition above about 58%; tested in S. cerevisiae
L major viab = Leishmania major promastigote growth inhibition, primary screen; AID 1063, 2008; 200,000 tested, 9% active; Leishmania major promastigotes, resazurin fluorescence viability; inhibition, % at 10 µM; in the data active means inhibition above about 50%;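 further: promastigotes grown with compound for 44 hours at 28 °C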
* = called active by the depositor; . = no result given. In the library only some 12% were active in any assay of this set; here they are far more common.

SMILES | ABCB1 block | RAM inhibit | ABCG2 inh | WT yeast gro inh | L major viab
COc1cc(/C=C/C(=O)c2ccc(F)cc2)cc(OC)c1OC | 0 | 1 | 9 | 10 | 100*
COc1cc(Nc2nnc(C)s2)c(Cl)cc1Cl | 0 | 1 | 4 | 5 | 17
Cc1ccc(NCC(=O)Nc2ccc(Br)cc2)cc1F | 0 | 4 | 15 | 3 | -2
c1ccc2c(c1)[nH]c1c(N3CCOCC3)ncnc12 | 1 | 0 | 2 | -2 | 15
CNC(=O)COc1ccc(C=O)cc1OC | 0 | 1 | 5 | 4 | 60*
O=C(CCNC(=O)OCc1ccccc1)NC1CCCCCC1 | 0 | 1 | 6 | -1 | -6
CCOC(=O)C(Oc1ccc2c(-c3ccc(OC)cc3)cc(=O)oc2c1C)c1ccccc1 (stereo not drawn) | 1 | 3 | 3 | . | 100*
Cc1ccc(-n2sc3ccccc3c2=O)cc1S(=O)(=O)N1CCCCC1 | 0 | 7 | 0 | 94* | 89*
CC(C)C1COC(c2cccn2Cc2ccccc2Cl)=N1 (stereo not drawn) | 0 | 1 | 0 | 65* | -4
Clc1ccc(CN2CCCCCCC2)cc1 | 0 | -1 | 3 | 26 | 2
O=C(NCCOC(=O)c1ccc(Cl)cc1)c1cccnc1 | -2 | -1 | 9 | -11 | -5
CCN(CC)CCSc1nc2ccccc2c(=S)n1-c1ccccc1 | 0 | 0 | 0 | 20 | 82*
O=C(CSc1nccc(=O)[nH]1)Nc1ccc(F)c([N+](=O)[O-])c1 | 1 | 1 | 22 | 10 | 51*
O=C(NCc1cccnc1)c1ccccc1[N+](=O)[O-] | 0 | 2 | 6 | -12 | 24
CCn1c(=S)sc2c(=O)[nH]c(C)nc21 | 0 | 0 | 1 | -1 | -5
Cc1ccc(Oc2ccc(NC(=O)Cn3ccsc3=N)cc2)cc1 | 0 | 1 | 0 | 12 | 100*
COC(=O)/C=C1/N/C(=N\c2nc(C)cc(C)n2)N(c2ccc(Cl)cc2)C1=O | 1 | 1 | 20 | 1 | 50*
Cc1cc2nc(-c3ccc(SCC(=O)N4CCOCC4)nc3)[nH]c2cc1C | 0 | 2 | 2 | 13 | 60*
O=C(/C(C=Nc1ccc(Br)cc1)=C(/O)c1ccco1)C(F)(F)F | 0 | 1 | 3 | -21 | -1
CCOC(=O)c1ccc(NC(=O)COC(=O)Cc2csc(-c3ccccc3)n2)cc1 | -1 | 2 | -4 | 18 | -2
Cc1ccc(CNCC(O)(c2ccccc2)c2ccc(Cl)cc2)cc1 (stereo not drawn) | 1 | 1 | 0 | 69* | 42
COc1cc(Nc2nc(SCC#N)nc3ccccc23)cc(OC)c1OC | 1 | 2 | 5 | -16 | 53*
Cc1ccc(N2CCN(CCc3nc4cc(NC(=O)c5ccco5)ccc4n3C)CC2)cc1 | 1 | 2 | 40 | 2 | 28
CCOc1ccc(NC(=O)CCCN2C(=S)NC(C)(C)CC2C)cc1 (stereo not drawn) | 1 | 0 | 26 | -15 | 59*
Cc1cc(C)n(CC(=O)c2cccc(N)c2)n1 | 0 | 0 | 2 | 6 | -1
SMILES | ABCB1 block | RAM inhibit | ABCG2 inh | WT yeast gro inh | L major viab
COc1ccc(CCN(C(=O)c2cccc(F)c2)C2CC(=O)N(c3ccc(OC)cc3)C2=O)cc1 (stereo not drawn) | 2 | 0 | 15 | -16 | 72*
CCCCn1c(C)cc(C)c(S(=O)(=O)c2ccccc2C)c1=O | -1 | 0 | 2 | 39 | 97*
O=C(CSc1nnc2c3ccccc3c3ccccc3c2n1)Nc1ccccc1 | 1 | 6 | 0 | -16 | 97*
COc1ccccc1-c1cc(C(=O)N/N=C/c2ccc(C)s2)c2ccccc2n1 | 1 | 0 | 2 | 36 | 83*
FC(F)(F)c1cc(CCN2C(=S)NC[C@@H]2Cc2ccccc2)cc(C(F)(F)F)c1 | 1 | 6 | 5 | 64* | 14
O=C(Nc1ccc2c(c1)C(=O)NC2=O)c1ccc(S(=O)(=O)N2CCCC2)cc1 | 1 | 8 | 14 | 3 | -7
Cc1ccc2[nH]c(SCC(=O)N3CCOCC3)nc2c1C | 1 | 0 | 6 | -6 | -6
O=C(Cn1cnc2ccccc2c1=O)NCCC(=O)Nc1ccc2c(c1)OCO2 | 1 | -1 | 3 | -10 | 2
CC#CC[N+](C)(C)CCCCCCCCCCCC | 0 | -1 | 0 | 83* | 100*
Cc1ccccc1Cn1c(=N)n(CC(=O)c2ccc([N+](=O)[O-])cc2)c2ccccc21 | 0 | 3 | -1 | 16 | 100*
CCOc1ccc(NC(=O)C2CC(=O)N(C(C)C)C2)cc1 (stereo not drawn) | 0 | 1 | 1 | 63* | -6
O=C(NC1CCCc2ccccc21)c1cccc(S(=O)(=O)N2CCOCC2)c1 (stereo not drawn) | 1 | 4 | 3 | -3 | -1
O=C(COC(=O)/C=C/c1ccc(Cl)cc1)Nc1ccccc1 | 1 | 0 | 9 | -6 | -6
Fc1ccc(C(CNC(=S)NC2CCCCC2)N2CCOCC2)cc1 (stereo not drawn) | -1 | 1 | -1 | -13 | 5
Cc1cc(NS(=O)(=O)c2ccc(NC(=S)NC(=O)c3cccnc3)cc2)no1 | 0 | 9.3* | 0 | -15 | -6
Cc1ccc(NC(=O)C2=C(O)c3ccccc3N(C)S2(=O)=O)cc1 | 0 | 2 | 3 | 1 | -9
c1ccc2sc(N3CCCN(Cc4nc(-c5cnccn5)no4)CC3)nc2c1 | 3 | 2 | 4 | 2 | 10
Cc1ccc2c(c1)[C@@H]1CN(C)CC[C@@H]1N2S(=O)(=O)c1ccc(F)cc1 | 1 | -1 | 4 | -23 | 88*
CCCCCCNC(=O)CC(NS(=O)(=O)c1ccc(NC(C)=O)cc1)C(C)C (stereo not drawn) | 0 | -1 | 2 | 16 | -8
Cc1c(Br)cccc1NC(=O)c1sccc1-n1cccc1 | 0 | 3 | 2 | -4 | -3
C=CCn1c(=S)[nH]c2scc(-c3ccc(C)o3)c2c1=O | 2 | 5 | 12 | 65* | 0
Cc1cc(NC(=O)CN2C(=O)NC(C)(c3ccc(Cl)cc3)C2=O)no1 (stereo not drawn) | 0 | -1 | -1 | -37 | 2
COc1ccc(NC(=O)CSc2nc3ccccc3c(=O)n2CCCN2CCCCC2)c(OC)c1 | 3 | -1 | 2 | 0 | 100*
CC(C)CC1NC(=O)N(CC(=O)NC2CCCc3ccccc32)C1=O (stereo not drawn) | 0 | 1 | 2 | 20 | 1
CC(Oc1ccccc1)c1ccn[nH]1 (stereo not drawn) | 1 | 1 | 2 | -10 | -4

Bioassay records deposited in PubChem BioAssay by several laboratories.
